From ChEMBL document CHEMBL4184143 (J Med Chem, 2017) come the findings set out here.

Data set [1] deals with T1, Bromodomain-containing protein 4 (Homo sapiens, UniProt O60885). The experiment in a line: Inhibition of FAM-labeled ZBA248 binding to recombinant human N-terminal His6-tagged BRD4 bromodomain 1 (44 to 168 residues) expressed in Rosetta2 DE3 cells after 30 mins by Flourescence polarization assay. Type of data set: biochemical.
Data set [2] concerns the target T1, Bromodomain-containing protein 4. The experiment in a line: Inhibition of FAM-labeled ZBA248 binding to recombinant human N-terminal His6-tagged BRD4 bromodomain 2 (333 to 460 residues) expressed in Rosetta2 DE3 cells after 30 mins by Flourescence polarization assay. In kind it is biochemical.
The next data set has as its system MOLM-13. The experiment in a line: Growth inhibition of human MOLM13 cells after 4 days by WST-8 assay. Type of data set: functional, cell-based. The conditions noted are these: MOLM-13, 96 h. Put shortly: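 MOLM-13 leukemia cells were seeded at 10,000 cells/well and exposed to serially diluted compound for 4 days. Signal was normalized to DMSO controls, and IC50 was fitted by nonlinear regression.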

Data set [3] is described as follows: Half life in Sprague-Dawley rat liver microsomes at 1 uM by LC/MS method. In kind it is ADME, microsome. A general note: Liver microsomes are a subcellular fraction often used to study metabolism.
A short description of data set [4]: Half life in human liver microsomes at 1 uM by LC/MS method. In kind it is ADME, microsome.
Data set [5] can be described thus: Half life in CD1 mouse liver microsomes at 1 uM by LC/MS method. Type of data set: ADME, microsome.
For data set [6], the system named is MV4-11. The experiment in a line: Growth inhibition of human MV4-11 cells after 4 days by WST-8 assay. Type of data set: functional, cell-based. The settings on record: MV4-11, 96 h.
The subject of data set [7] is Mus musculus. The experiment in a line: Toxicity in SCID mouse implanted with human MV-411 cells assessed as weight loss at 50 mg/kg, po qd measured 2 to 3 times weekly during treatment and weekly post dose. Type of data set: organism-based. The conditions noted are these: in vivo. The method in brief: (§1)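 At ~100 mm3, mice were randomized to treatment or vehicle control. Tumors were measured by electronic calipers. Animals were checked daily for signs of toxicity and weighed 2–3 times weekly on treatment, then at least weekly afterwards.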

Data set [8] relates to Mus musculus. The experiment in a line: Toxicity in SCID mouse implanted with human MV4-11 cells at 50 mg/kg, po qd measured 2 to 3 times weekly during treatment and once weekly post dose. Type of data set: organism-based. The conditions noted are these: in vivo. Put shortly: as §1
The subject of data set [9] is MV4-11. In words: Antitumor activity against human MV4-11 cells xenografted in SCID mouse assessed as tumor growth inhibition at 50 mg/kg, po qd measured 2 to 3 times weekly during treatment and once weekly post dose. Type of data set: functional. The settings on record: MV4-11, po, read-out: TGI. The method in brief: as §1
On the technique in general: Xenograft models place foreign cells or tissue in a host animal.

Data set [10] in a line: Aqueous solubility of the compound in 5% DMSO/10% cremophor/85% saline. In kind it is physicochemical. The conditions noted are these: buffer.
Data set [11] in a line: Cmax in Sprague-Dawley rat at 25 mg/kg, po by LC/MS method. The settings on record: in vivo. Type of data set: ADME, organism-based. Details: dose 25 mg/kg, route oral. Put shortly: (§2)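 Sprague Dawley rats were dosed iv at 5 mg/kg or orally at 25 mg/kg, with compound dissolved in 20% (v/v) PCP/70% (v/v) PBS vehicle. Blood was drawn by catheter at 0, 5, 15, 30 min and 1, 2, 4, 6, 8, 24 h and spun to plasma, which was stored at −80 °C. Plasma drug was quantified by a validated LC–MS/MS method, and parameters were derived noncompartmentally.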

A short description of data set [12]: Half life in Sprague-Dawley rat at 25 mg/kg, po by LC/MS method. In kind it is ADME, organism-based. The conditions noted are these: in vivo. Put shortly: as §2
Data set [13] can be described thus: AUC (0 to t) in Sprague-Dawley rat at 25 mg/kg, po by LC/MS method. In kind it is ADME, organism-based. The conditions noted are these: in vivo. Put shortly: as §2
Data set [14] in a line: Drug level in SCID mouse at 25 mg/kg, po after 1 hr by LC-MS/MS analysis. The settings on record: in vivo, read-out: Drug uptake. Type of data set: ADME, organism-based. The method in brief: (§3)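 SCID mice received a single oral dose of 25 mg/kg in 20% (v/v) PCP/70% (v/v) PBS vehicle. Blood was collected and centrifuged to plasma, which was stored at −80 °C. Plasma drug concentration was measured by a validated LC–MS/MS method.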

Data set [15] in a line: Drug level in SCID mouse at 25 mg/kg, po after 3 hrs by LC-MS/MS analysis. The settings on record: in vivo, read-out: Drug uptake. Type of data set: ADME, organism-based. The method in brief:
as §3

Data set [16] can be described thus: Drug level in SCID mouse at 25 mg/kg, po after 6 hrs by LC-MS/MS analysis. The settings on record: in vivo, read-out: Drug uptake. Type of data set: ADME, organism-based. Put shortly:
as §3

pIC50, pKi: −log10 of the molar value.

The pIC50 is −log10 of the IC50, conventionally taken in molar units. By pKi is commonly meant the negative decadic logarithm of the Ki, by convention in mol/L. Take `COc1cc2c(cc1-c1c(C)noc1C)[nH]c1nc(C)nc(-c3c(C)[nH]c4ccccc34)c12`: the pIC50 in data set [1] was 8.21; in data set [2] it was 8.72; in the data set with MOLM-13, 7.70; in the data set on MV4-11 [6], 8.70. The pKi was 9.10 in data set [1] and greater than 9.30 in data set [2]. Besides, the t1/2 in data set [3] was greater than 1 h; in data set [4], 0.15 h; in [5] it was greater than 1 h.

Take `COc1cc2c(cc1-c1c(C)noc1C)ncc1[nH]c(=O)n([C@H](C)c3ccccn3)c12`: the Activity entry with Mus musculus [7] and with Mus musculus [8] was “Non-Toxic” each time. Also, the inhibition in vivo at 50 mg/kg in the data set with MV4-11 [9] is greater than 80%.

For orientation: Cmax means the maximum level reached in the sampled fluid or tissue. Usually half-life stands for the time in which the quantity being followed falls by half. Read a high half-life as slow loss. In general, AUC(0-t) refers to the area under the concentration-time curve up to a stated or last time point. Turning to `COc1cc2c(cc1-c1c(C)noc1C)[nH]c1ncnc(-c3c(C)[nH]c4ccccc34)c12`, the pIC50 in [1] is 8.30; in [2] it was 8.96; in the data set on MOLM-13, 7.19; in the data set with MV4-11 [6], 8.18. In addition, the pKi was 9.15 in data set [1] and greater than 9.30 in [2]. Besides, the solubility entry in data set [10] is “Insoluble”. The highest concentration (Cmax) in [11] worked out at 1400 ng/mL. Further, the values for the t1/2 in [3], in [4] and in data set [5] were greater than 1 h, 0.13 h and 0.067 h, respectively. The molecule also gave a half-life in data set [12] of 1.7 h. In [13], this molecule registered an AUC(0-t) of 13400 ng·h/mL.

As for `COc1cc2c(cc1-c1c(C)noc1C)[nH]c1ncnc(-c3c(C4CC4)n[nH]c3C)c12`, the pIC50 in data set [1] was 7.62; in data set [2], 7.93; with MOLM-13, 7.44; in the data set on MV4-11 [6], 8.22. The pKi in [1] was 8.15; in [2], 8.57. Also, the concentration at 1 h in data set [14] was found to be 2200 ng/mL. Further, the concentration at 3 h in [15] amounted to 872 ng/mL. Moreover, in data set [16], the concentration at 6 h worked out at 72 ng/mL.

For `COc1cc2c(cc1-c1c(C)noc1C)[nH]c1nc(C)nc(-c3cc(C)nc4ccccc34)c12`, the negative-log IC50 (pIC50) was 7.71 in data set [1], 8.28 in [2], 7.16 in the data set on MOLM-13 and 7.77 with MV4-11 [6]. Besides, the values for the negative-log Ki (pKi) in data set [1] and in data set [2] were 8.24 and 8.80, respectively. For the same molecule, the t1/2 in data set [3], in data set [4] and in data set [5] was greater than 1 h each time.

For `COc1cc2c(cc1-c1c(C)noc1C)[nH]c1ncnc(-c3ccoc3)c12`, the negative logarithm of the IC50 (pIC50) in data set [1] is 6.81; in data set [2], 6.74; in the data set with MOLM-13, less than 5.00; in the data set with MV4-11 [6] it was 5.54. For the same molecule, the negative-log Ki (pKi) is 7.35 in data set [1] and 7.25 in data set [2].
